Active and inactive are the calls of the source. The rule behind the calls is not given here.

The test system of assay [1] is ES-2. Description: Antiproliferative activity against human ES2 cells assessed as cell growth inhibition incubated for 10 days. The assay is classed as functional. Particulars: ES-2, 240 h, time 10 day. A digest of the protocol:
(§1)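 Outsourced panel run in 384-well plates. Cells were grown in RPMI-1640/10% FBS or a special medium at 37°C, 5% CO2. Compound was added 24 h after seeding as a 10-point, 3.16-fold series in 0.1% DMSO. Medium was refreshed and cells re-dosed at 168 h, with a time-zero plate kept. At 240 h cells were fixed, nuclei stained and imaged. gIC50 is growth midway between untreated and time zero, from a 4-parameter fit.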

Assay [2] relates to SiHa. Put plainly: Antiproliferative activity against human SiHa cells assessed as cell growth inhibition incubated for 10 days. The assay is classed as functional. To be noted: 240 h, time 10 day.
Assay [3] has as its system SJSA-1. Put plainly: Antiproliferative activity against human SJSA-1 cells assessed as cell growth inhibition incubated for 10 days. To be noted: SJSA-1, 240 h, time 10 day. The assay is classed as functional.
Assay [4] deals with HPAF-II. Put plainly: Antiproliferative activity against human HPAF-II cells assessed as cell growth inhibition incubated for 10 days. The assay is classed as functional. To be noted: 240 h, time 10 day. A digest of the protocol: as §1
In assay [5] the test system is SJRH30. Description: Antiproliferative activity against human SJRH30 cells assessed as cell growth inhibition incubated for 10 days. The assay is classed as functional. To be noted: SJRH30, 240 h, time 10 day.
Assay [6] has as its system Hs 294T. Description: Antiproliferative activity against human Hs294T cells assessed as cell growth inhibition incubated for 10 days. The assay is classed as functional. To be noted: 240 h, time 10 day. A digest of the protocol:
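Eurofins panel, 384-well. Cells kept in RPMI-1640 with 10% FBS, 2 mM L-alanyl-L-glutamine and 1 mM Na pyruvate, or in a special medium, at 37°C under 5% CO2. Compound added 24 h after seeding as 10 concentrations in 3.16-fold steps, 0.1% DMSO final. Medium replaced and compound re-dosed at 168 h. After 240 h, cells fixed and nuclei stained for imaging. gIC50 = growth midway between untreated cells and time-zero count.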

Assay [7] is described as follows: Antiproliferative activity against human OE21 cells assessed as cell growth inhibition incubated for 10 days. Particulars: OE21, 240 h, time 10 day. The assay is classed as functional.
For assay [8], the system named is U-266. Put plainly: Antiproliferative activity against human U266B1 cells assessed as cell growth inhibition incubated for 10 days. Particulars: U-266, 240 h, time 10 day. The assay is classed as functional.
Assay [9] relates to U-937. Put plainly: Antiproliferative activity against human U-937 cells assessed as cell growth inhibition incubated for 6 days by celltiter-glo assay. The assay is classed as functional. Particulars: U-937, 144 h, time 6 day. The gist of the method:
(§2)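 Cells seeded in 384-well plates at an optimized density and held 24 h. CellTiter-Glo luminescence read at Day 0 and Day 6. Four-parameter fit. gIC50 = midpoint of the growth window between DMSO and T0. Curves required ≥1.5 population doublings.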

Assay [10] concerns COLO-829. Put plainly: Antiproliferative activity against human COLO-829 cells assessed as cell growth inhibition incubated for 10 days. The assay is classed as functional. Particulars: COLO-829, 240 h, time 10 day. The gist of the method: (§3)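 Cells kept in RPMI-1640 with 10% FBS, 2 mM L-alanyl-L-glutamine and 1 mM Na pyruvate (or a special medium) at 37°C, 5% CO2. Compound added 24 h after seeding, 10 concentrations in 3.16-fold dilution, 0.1% DMSO final. Medium replaced and cells re-dosed at 168 h; 240 h incubation. Nuclei fixed, dye-stained and imaged. gIC50 = growth midway between untreated and time-zero cell counts, from a 4-parameter fit.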

Assay [11] deals with DMS-114. Description: Antiproliferative activity against human DMS-114 cells assessed as cell growth inhibition incubated for 10 days. The assay is classed as functional. Particulars: DMS-114, 240 h, time 10 day. The gist of the method:
as §1

Assay [12] deals with Daoy. Put plainly: Antiproliferative activity against human Daoy cells assessed as cell growth inhibition incubated for 10 days. To be noted: 240 h, time 10 day. The assay is classed as functional. The gist of the method:
as §1

For assay [13], the system named is DB. Put plainly: Antiproliferative activity against human DB cells assessed as cell growth inhibition incubated for 10 days. The assay is classed as functional. To be noted: 240 h, time 10 day. The gist of the method: as §1
Assay [14] has as its system DK-MG. Put plainly: Antiproliferative activity against human DK-MG cells assessed as cell growth inhibition incubated for 10 days. The assay is classed as functional. To be noted: 240 h, time 10 day. A digest of the protocol:
as §1

The test system of assay [15] is SW-620. Description: Antiproliferative activity against human SW620 cells assessed as cell growth inhibition incubated for 10 days. The assay is classed as functional. To be noted: SW-620, 240 h, time 10 day.
In assay [16] the test system is MCF7. Description: Antiproliferative activity against human MCF7 cells assessed as cell growth inhibition incubated for 6 days by celltiter-glo assay. The assay is classed as functional. To be noted: MCF7, 144 h, time 6 day. A digest of the protocol: as §2
Assay [17] has as its target Protein arginine N-methyltransferase 5 (Homo sapiens) (UniProt O14744). Description: Inhibition of PRMT5 in human Z138 cells assessed as effect on FUBP1 level by measuring fold change by LC-MS/MS analysis relative to control. The assay is classed as cell-based.
Assay [18] deals with NCI-H520. Description: Antiproliferative activity against human NCI-H520 cells assessed as cell growth inhibition incubated for 10 days. The assay is classed as functional. Particulars: NCI-H520, 240 h, time 10 day.
Assay [19] deals with LNCaP. Description: Antiproliferative activity against human LNCaP cells assessed as cell growth inhibition incubated for 10 days. The assay is classed as functional. To be noted: 240 h, time 10 day.
The test system of assay [20] is C-33-A. Put plainly: Antiproliferative activity against human C-33-A cells assessed as cell growth inhibition incubated for 10 days. The assay is classed as functional. To be noted: 240 h, time 10 day. The gist of the method:
as §3

Assay [21] concerns the target Protein arginine N-methyltransferase 5 (Homo sapiens) (UniProt O14744). Description: Inhibition of PRMT5 in human Z138 cells assessed as effect on hnRNP level by measuring fold change by LC-MS/MS analysis relative to control. The assay is classed as cell-based.
Assay [22] concerns AGS. Put plainly: Antiproliferative activity against human AGS cells assessed as cell growth inhibition incubated for 10 days. The assay is classed as functional. Particulars: 240 h, time 10 day. A digest of the protocol:
as §3

Assay [23] concerns the target Protein arginine N-methyltransferase 5 (Homo sapiens) (UniProt O14744). Put plainly: Inhibition of PRMT5 in human Z138 cells expressing EGFP at 1 to 100000 nM incubated for 3 to 6 days. The assay is classed as cell-based. To be noted: dose 1-100000 nM, time 3-6 day.
Assay [24] deals with G-401. Put plainly: Antiproliferative activity against human G-401 cells assessed as cell growth inhibition incubated for 10 days. The assay is classed as functional. To be noted: G-401, 240 h, time 10 day. The gist of the method:
as §1

Assay [25] deals with SK-N-FI. Description: Antiproliferative activity against human SK-N-FI cells assessed as cell growth inhibition incubated for 10 days. The assay is classed as functional. Particulars: 240 h, time 10 day.
For assay [26], the system named is Z-138. Description: In vivo inhibition of PRMT5 in human Z138 cells xenografted in mouse assessed as increase in p21 expression at 100 mg/kg, po BID measured for 7 days. The assay is classed as functional, organism-based. To be noted: time 7.0 day.
Assay [27] concerns Z-138. Put plainly: Antitumor activity against human Z138 cells xenografted in po dosed mouse measured for 21 days. The assay is classed as functional, organism-based. To be noted: dose lower […], dose upper 200.0 mg/kg, time 21.0 day.
The subject of assay [28] is Z-138. Description: Induction of cell cycle arrest in human Z138 cells assessed as increase in 2n cell population measured upto 5000 nM measured for 3 days by propidium iodide staining based flow cytometric analysis. The assay is classed as functional. To be noted: time 3.0 day.
Assay [29] deals with Z-138. Put plainly: Induction of cell cycle arrest in human Z138 cells assessed as accumulation of cells at G1 phase cells incubated for 1 to 10 days by propidium iodide staining based flow cytometric analysis. The assay is classed as functional. Particulars: dose <= 1000.0 nM, time 1-10 day.
Assay [30] has as its system Z-138. Description: Antitumor activity against human Z138 cells xenografted in mouse assessed as reduction in tumor volume at 200 mg/kg, po qd pretreated for 21 days followed by treatment holiday for 10 days and further compound treatment for 2 weeks starting from day 32 followed by 1 week treatment holiday. The assay is classed as functional, organism-based. To be noted: time 52.0 day.

In assay [31] the test system is MCF7. Put plainly: Induction of cell cycle arrest in human MCF7 cells assessed as increase in sub-2N cell population measured upto 5000 nM measured for 7 to 10 days by propidium iodide staining based flow cytometric analysis. To be noted: time 7-10 day. The assay is classed as functional.
Assay [32] has as its system Z-138. Description: Induction of apoptosis in human Z138 cells assessed as early apoptotic cells incubated for 6 days by annexin-V/FITC propidium iodide staining based flow cytometry analysis. To be noted: dose 200.0 nM, time 6.0 day. The assay is classed as functional, cell-based.

Protein arginine N-methyltransferase 5 (Homo sapiens), sequence (O14744 whole entry): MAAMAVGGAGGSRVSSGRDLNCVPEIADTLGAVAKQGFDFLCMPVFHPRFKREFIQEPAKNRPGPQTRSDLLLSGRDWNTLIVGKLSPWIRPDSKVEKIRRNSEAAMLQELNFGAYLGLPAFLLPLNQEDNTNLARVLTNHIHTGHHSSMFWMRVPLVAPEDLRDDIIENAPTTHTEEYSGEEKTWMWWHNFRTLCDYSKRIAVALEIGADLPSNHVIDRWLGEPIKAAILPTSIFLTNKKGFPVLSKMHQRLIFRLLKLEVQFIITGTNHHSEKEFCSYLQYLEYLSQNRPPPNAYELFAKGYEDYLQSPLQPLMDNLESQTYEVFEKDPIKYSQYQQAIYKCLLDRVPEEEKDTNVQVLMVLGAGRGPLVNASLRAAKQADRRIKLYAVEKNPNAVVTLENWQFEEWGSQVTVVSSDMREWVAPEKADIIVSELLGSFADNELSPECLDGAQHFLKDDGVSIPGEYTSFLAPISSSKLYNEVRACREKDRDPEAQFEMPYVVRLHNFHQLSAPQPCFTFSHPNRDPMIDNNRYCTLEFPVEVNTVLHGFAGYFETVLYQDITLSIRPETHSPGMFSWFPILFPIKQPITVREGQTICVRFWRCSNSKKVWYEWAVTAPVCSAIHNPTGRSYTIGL

For the compound `O=C(NC[C@H](O)CN1CCc2ccccc2C1)c1ccnc(NC2CCC2)c1`, the 50% growth inhibitory concentration (GI50) amounted to 106 nM in assay [1]; 2510 nM in assay [2]; 773 nM in [3]; 154 nM in assay [4]; 472 nM in assay [5]; 12.3 nM in [6]. For the same compound, the GI50 amounted to 146 nM in assay [7]; 78.5 nM in assay [8]; 49 nM in [9]; 54.4 nM in assay [10]; 1010 nM in assay [11]; 270 nM in assay [12]. The GI50 in [13] was found to be 2.51 nM; in [14], 89.5 nM; in assay [15], 5640 nM; in [16] it was 215 nM; in [18], 15.6 nM; in assay [19] it was 2930 nM. Also, the GI50 in assay [20] turned out to be 228 nM; in [22], 2030 nM; in [24], 38.4 nM; in [25] it was 308 nM. Also, the fold change (FC) in [17] was -6.6; in assay [21] it was -5.3. The inhibition result in assay [23] is “inactive”.
Regarding `CC(=O)N1CCC(Nc2cc(C(=O)NC[C@H](O)CN3CCc4ccccc4C3)ncn2)CC1` [PEMRAMETOSTAT], the inhibition result in assay [26] was “Active”. Besides, the Activity entry in [27], in assay [29] and in [32] was “Dose-Dependent Effect” in each case. In addition, the outcome in assay [28], in assay [30] and in assay [31] was Active.

For the origin of these results see ChEMBL document CHEMBL5653630, “Activation of the p53-MDM4 regulatory axis defines the anti-tumour response to PRMT5 inhibition through its role in regulating cellular splicing” (Sci Rep, 2018).
